In ChEMBL document CHEMBL1156306, “Discovery, biological evaluation, and structure-activity relationship of amidine based sphingosine kinase inhibitors” (J Med Chem, 2010):
pEC50: −log10 of the molar value. Each block holds one compound with its values, some of them ahead of it. The source made the active and inactive calls. No cut-off for these calls is given here.

Assays:
[1] = molecular target: Diacylglycerol kinase gamma (Homo sapiens) (UniProt P49619); experiment: Inhibition of DAGgamma up to 100 uM
Chain of Diacylglycerol kinase gamma (Homo sapiens) (P49619 whole entry): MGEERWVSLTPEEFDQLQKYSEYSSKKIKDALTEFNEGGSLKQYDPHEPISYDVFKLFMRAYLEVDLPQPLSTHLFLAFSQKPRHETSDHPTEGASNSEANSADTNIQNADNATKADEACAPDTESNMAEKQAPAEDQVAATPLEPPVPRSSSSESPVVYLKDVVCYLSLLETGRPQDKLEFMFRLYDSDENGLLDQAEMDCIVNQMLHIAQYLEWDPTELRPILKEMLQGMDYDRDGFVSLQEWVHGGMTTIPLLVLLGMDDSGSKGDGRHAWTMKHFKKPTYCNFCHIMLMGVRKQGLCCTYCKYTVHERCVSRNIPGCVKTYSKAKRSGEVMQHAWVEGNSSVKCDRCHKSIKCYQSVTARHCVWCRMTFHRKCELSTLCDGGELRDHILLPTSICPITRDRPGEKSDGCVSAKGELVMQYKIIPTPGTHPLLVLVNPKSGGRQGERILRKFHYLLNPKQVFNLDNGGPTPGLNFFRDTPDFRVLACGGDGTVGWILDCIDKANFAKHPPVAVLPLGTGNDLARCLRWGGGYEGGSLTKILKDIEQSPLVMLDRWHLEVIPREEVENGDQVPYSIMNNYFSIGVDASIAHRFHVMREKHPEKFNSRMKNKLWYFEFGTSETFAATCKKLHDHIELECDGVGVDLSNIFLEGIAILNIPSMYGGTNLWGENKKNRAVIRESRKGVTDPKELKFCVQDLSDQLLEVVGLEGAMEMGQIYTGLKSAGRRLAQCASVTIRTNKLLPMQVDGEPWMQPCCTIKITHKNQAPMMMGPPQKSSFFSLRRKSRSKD
How it was run: (§1)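 Recombinant diacylglycerol kinases (γ, δ1, ζ) tested with compound at concentrations up to 100 μM.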

[2] = molecular target: T1, Diacylglycerol kinase delta (Homo sapiens) (UniProt Q16760); experiment: Inhibition of DAGdelta1 up to 100 uM; how it was run: as §1
T1 sequence (whole entry): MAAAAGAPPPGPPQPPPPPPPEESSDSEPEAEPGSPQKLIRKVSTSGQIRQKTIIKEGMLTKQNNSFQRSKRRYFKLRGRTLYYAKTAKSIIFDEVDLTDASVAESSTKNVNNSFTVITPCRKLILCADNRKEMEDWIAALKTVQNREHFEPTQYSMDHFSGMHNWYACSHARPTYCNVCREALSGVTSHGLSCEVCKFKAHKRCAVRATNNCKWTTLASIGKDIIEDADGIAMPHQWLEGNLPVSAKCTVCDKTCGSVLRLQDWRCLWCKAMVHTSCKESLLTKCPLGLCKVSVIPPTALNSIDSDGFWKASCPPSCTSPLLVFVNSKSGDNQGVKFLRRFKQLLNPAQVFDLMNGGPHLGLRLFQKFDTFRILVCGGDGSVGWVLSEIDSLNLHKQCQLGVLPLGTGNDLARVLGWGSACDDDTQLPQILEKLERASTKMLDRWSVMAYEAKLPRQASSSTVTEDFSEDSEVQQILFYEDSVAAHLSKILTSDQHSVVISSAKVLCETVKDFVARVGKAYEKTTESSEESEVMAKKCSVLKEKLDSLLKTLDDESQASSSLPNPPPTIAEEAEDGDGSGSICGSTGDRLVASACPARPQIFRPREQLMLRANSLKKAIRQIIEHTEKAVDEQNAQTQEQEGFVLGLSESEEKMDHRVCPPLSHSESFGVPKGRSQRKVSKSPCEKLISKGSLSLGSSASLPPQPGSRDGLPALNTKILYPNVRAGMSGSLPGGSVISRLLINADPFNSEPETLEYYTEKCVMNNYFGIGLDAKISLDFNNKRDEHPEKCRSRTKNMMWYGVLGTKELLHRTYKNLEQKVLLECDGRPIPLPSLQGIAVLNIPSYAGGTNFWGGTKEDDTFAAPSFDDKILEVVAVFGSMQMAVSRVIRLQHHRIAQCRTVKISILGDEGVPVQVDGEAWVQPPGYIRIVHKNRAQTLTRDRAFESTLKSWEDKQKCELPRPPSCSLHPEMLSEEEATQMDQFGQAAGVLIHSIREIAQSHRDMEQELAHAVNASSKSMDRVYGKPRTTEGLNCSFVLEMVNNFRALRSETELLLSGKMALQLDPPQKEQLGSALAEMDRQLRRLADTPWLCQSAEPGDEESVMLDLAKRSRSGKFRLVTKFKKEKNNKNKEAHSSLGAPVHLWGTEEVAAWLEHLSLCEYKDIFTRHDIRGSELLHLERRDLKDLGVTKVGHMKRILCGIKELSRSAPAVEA

[3] = molecular target: Protein kinase C alpha type (Homo sapiens) (UniProt P17252); experiment: Inhibition of PKCalpha up to 10 uM
How it was run: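 Compound tested at protein kinase C α at concentrations up to 10 μM.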

[4] = molecular target: T2, Sphingosine kinase 2 (Mus musculus) (UniProt Q9JIA7); experiment: Inhibition of mouse recombinant SPHK2 expressed in baculovirus-infected Sf9 cells in presence of sphingosine
T2 sequence (whole entry): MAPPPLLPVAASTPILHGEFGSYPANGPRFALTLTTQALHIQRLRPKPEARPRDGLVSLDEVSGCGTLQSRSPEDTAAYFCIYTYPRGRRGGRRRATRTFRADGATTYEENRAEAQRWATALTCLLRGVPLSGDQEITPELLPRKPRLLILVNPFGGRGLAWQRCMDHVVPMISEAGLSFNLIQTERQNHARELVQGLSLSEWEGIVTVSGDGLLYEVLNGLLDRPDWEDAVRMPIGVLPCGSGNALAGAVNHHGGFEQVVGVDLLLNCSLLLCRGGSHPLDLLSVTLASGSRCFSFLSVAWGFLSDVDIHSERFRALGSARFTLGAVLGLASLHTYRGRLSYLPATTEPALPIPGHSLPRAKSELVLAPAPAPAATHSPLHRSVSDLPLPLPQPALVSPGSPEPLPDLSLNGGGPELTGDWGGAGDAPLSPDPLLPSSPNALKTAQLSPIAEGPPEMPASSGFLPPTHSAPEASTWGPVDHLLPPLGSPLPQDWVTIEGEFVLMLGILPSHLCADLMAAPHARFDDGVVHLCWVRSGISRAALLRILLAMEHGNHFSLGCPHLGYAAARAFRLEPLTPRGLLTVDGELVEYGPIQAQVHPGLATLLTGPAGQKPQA
How it was run: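 Enzyme source was a 10,000 × g supernatant of Sf9 cells infected for 72 h with baculovirus encoding mouse SphK2, using 2–3 μg protein per assay. Sphingosine phosphorylation conditions were as in an earlier report.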

[5] = molecular target: Sphingosine kinase 1 (Homo sapiens) (UniProt Q9NYA1); settings: Sf9
Chain of Sphingosine kinase 1 (Homo sapiens) (Q9NYA1 whole entry): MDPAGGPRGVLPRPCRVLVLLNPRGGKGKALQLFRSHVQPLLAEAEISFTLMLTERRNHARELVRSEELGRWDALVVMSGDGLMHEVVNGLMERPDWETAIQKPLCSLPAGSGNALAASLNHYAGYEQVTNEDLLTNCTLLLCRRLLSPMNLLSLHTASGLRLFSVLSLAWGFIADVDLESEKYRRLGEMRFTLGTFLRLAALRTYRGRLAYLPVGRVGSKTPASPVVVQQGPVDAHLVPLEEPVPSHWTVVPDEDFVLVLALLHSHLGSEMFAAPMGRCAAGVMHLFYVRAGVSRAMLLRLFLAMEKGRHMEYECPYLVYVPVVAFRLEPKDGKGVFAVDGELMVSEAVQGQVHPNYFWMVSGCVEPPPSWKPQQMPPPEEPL

[6] = molecular target: T2, Sphingosine kinase 2 (Mus musculus); experiment: Ratio of Ki to Km for mouse recombinant SPHK2 expressed in baculovirus-infected Sf9 cells
VSMC [7] = experiment: Inhibition of FBS-induced SPHKk1 mRNA level in rat VSMC after 4 hrs by RT-PCR; format: functional
How it was run: (§2)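 Rat aortic VSMC stimulated with 10% FBS for 4 h. Total RNA extracted with Trizol and reverse-transcribed. Sphk1 and Sphk2 mRNA measured by quantitative real-time PCR and normalized to 18S rRNA, N=3.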

VSMC [8] = experiment: Inhibition of FBS-induced SPHKk2 mRNA level in rat VSMC after 4 hrs by RT-PCR; format: functional, cell-based; how it was run: as §2
[9] = molecular target: T3, Sphingosine kinase 2 (Rattus norvegicus) (UniProt A6JB73); experiment: Inhibition of [32P]S1P/FBS-stimulated SPHK2 in rat VSMC after 12 hrs relative to control
T3 sequence (whole entry): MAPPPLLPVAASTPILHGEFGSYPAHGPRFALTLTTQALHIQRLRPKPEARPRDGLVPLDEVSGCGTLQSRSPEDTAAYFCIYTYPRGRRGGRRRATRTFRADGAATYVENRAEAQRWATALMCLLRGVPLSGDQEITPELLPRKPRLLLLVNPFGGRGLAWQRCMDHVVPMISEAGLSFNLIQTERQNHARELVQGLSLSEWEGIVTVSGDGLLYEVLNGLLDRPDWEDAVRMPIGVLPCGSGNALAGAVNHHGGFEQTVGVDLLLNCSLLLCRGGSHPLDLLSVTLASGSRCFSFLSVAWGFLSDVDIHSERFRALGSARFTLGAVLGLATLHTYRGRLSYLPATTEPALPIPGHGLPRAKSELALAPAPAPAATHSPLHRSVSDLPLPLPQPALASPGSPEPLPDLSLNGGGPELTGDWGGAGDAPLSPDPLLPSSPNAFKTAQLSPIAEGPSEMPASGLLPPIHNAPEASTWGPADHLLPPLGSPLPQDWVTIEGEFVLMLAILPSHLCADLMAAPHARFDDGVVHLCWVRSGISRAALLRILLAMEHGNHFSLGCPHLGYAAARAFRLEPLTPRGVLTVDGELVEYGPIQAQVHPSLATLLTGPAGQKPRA
How it was run: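 Rat aortic VSMC stimulated with 10% FBS for 0, 3, 6 and 12 h. SphK2 activity measured as [32P]-S1P formation, N=3.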

VSMC [10] = experiment: Inhibition of FBS-induced intracellular concentration of S1P in rat VSMC; format: functional, cell-based
[11] = Inhibition of FBS-induced cell proliferation of rat VSMC after 24 hrs by BrdU incorporation assay; format: functional, cell-based
How it was run: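 Rat aortic VSMC pretreated with compound for 30 min, then stimulated with 10% FBS for 24 h. Proliferation measured by BrdU incorporation (10 μM BrdU) using an immuno-absorbance read-out, dose-response, N=6.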

[12] = Cytotoxicity against rat VSMC assessed as cell viability at 0.1 to 100 uM; format: cell-based; settings: in the assay text read “0.001 to 100 uM” for “0.1 to 100 uM”
How it was run: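 Rat aortic vascular smooth muscle cells, cultured in vitro, exposed to compound across 0.001–100 μM. Cytotoxic response read with the MultiTox-Fluor fluorescence assay, using 20 μM cyclosporine A as reference, N=3.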

VSMC [13] = experiment: Inhibition of serum-induced cell proliferation of rat VSMC
[14] = Cytotoxicity against rat VSMC assessed as cell viability at 10 uM by microscopical analysis

SMILES: CCCCCCCCCCCCc1ccc(NC(=O)C2(C(=N)N)CC2)cc1
inhibition [1]: inactive | inhibition [2]: inactive | inhibition [3]: inactive | Ki [4]: 6 µM | Ki [5]: 0.3 µM | Ratio [6]: 1.2

SMILES: CCCCCCCCc1ccc(C(=O)N[C@@H](C)C(=N)N)cc1.Cl
Ki [4]: 20 µM | inhibition (VSMC [7]): inactive | inhibition (VSMC [8]): inactive | inhibition [9]: inactive | inhibition (VSMC [10]): Active | pEC50 [11]: 5.00 | Activity [12]: Non-toxic | Ki [5]: 55 µM | inhibition (VSMC [13]): Active | Ratio [6]: 4 | Activity [14]: Non-toxic

SMILES: CCCCCCCCc1ccc(C(=O)N[C@@H](C)C(N)=O)cc1
Ki [4]: > 100 µM | Ki [5]: > 100 µM | Ratio [6]: > 20

SMILES: CCCCCCCCCCc1ccc(NC(=O)C2(C(=N)N)CC2)cc1
Ki [4]: 4 µM | Ki [5]: 3 µM | Ratio [6]: 0.8

SMILES: CCCCCCCCc1ccc(C(=O)N[C@H](C)C(=N)N)cc1
Ki [4]: 25 µM | Ki [5]: > 100 µM | Ratio [6]: 5

SMILES: CCCCCCCCCCCCCCCCc1ccc(NC(=O)C2(C(=N)N)CC2)cc1
Ki [4]: > 100 µM | Ki [5]: 30 µM | Ratio [6]: > 20

SMILES: CCCCCCCCc1ccc(C(=O)N[C@@H](C)C(=O)O)cc1
Ki [4]: > 100 µM | Ki [5]: > 100 µM | Ratio [6]: > 20

SMILES: CCCCCCCCCCCCCCc1ccc(NC(=O)C2(C(=N)N)CC2)cc1
Ki [4]: > 100 µM | Ki [5]: 8.4 µM | Ratio [6]: > 20

SMILES: CCCCCCCCc1ccc(C(=O)NCC(=N)N)cc1
Ki [4]: 60 µM | Ki [5]: > 100 µM | Ratio [6]: 12

Results, then the compound that gave them:

Ki [4]: 23 µM | Ki [5]: 25 µM | Ratio [6]: 4.6
SMILES: CCCCCCCCc1ccc(C(=O)NC2(C(=N)N)CC2)cc1

Ki [4]: 4 µM | Ki [5]: 5 µM | Ratio [6]: 0.8
SMILES: CCCCCCCCCCc1ccc(C(=O)NC2(C(=N)N)CC2)cc1

Ki [4]: 10 µM | Ki [5]: 36 µM | Ratio [6]: 2
SMILES: CCCCCCCCCCCCCCCCc1ccc(C(=O)NC2(C(=N)N)CC2)cc1

inhibition [1]: inactive | inhibition [2]: inactive | inhibition [3]: inactive | Ki [4]: 0.5 µM | Ki [5]: 0.2 µM | Ratio [6]: 0.1
SMILES: CCCCCCCCCCCCc1ccc(C(=O)NC2(C(=N)N)CC2)cc1

Ki [4]: 32 µM | Ki [5]: 10 µM | Ratio [6]: 6.4
SMILES: CCCCCCCCCCCCCCc1ccc(C(=O)NC2(C(=N)N)CC2)cc1
